{"data": "Published values from different studies", "Fibroblast growth factor 14": "Fibroblast growth factor 14 (Homo sapiens, UniProt Q92915)", "ADRA2C": "Alpha-2C adrenergic receptor (ADRA2C, Homo sapiens, UniProt P18825)", "PLEKHA3": "PLEKHA3 (Homo sapiens, UniProt Q9HB20)", "note": "Lines come from different studies, so protocols differ."}
{"Compound": "CC(=O)Nc1ccc(Oc2ccc3c(c2)C(=O)N(c2cc(C)ccc2C)C3=O)cc1", "target": "Fibroblast growth factor 14", "assay": "binding, SPR", "quantity": "Kd", "result": "13600 nM"}
{"Compound": "Cc1cc(Oc2ncccc2CN2CCN(c3ccccc3)CC2)ccc1-c1c(C)c(=O)[nH]c(=O)n1C", "target": "ADRA2C", "assay": "ligand displacement, radioligand", "quantity": "Ki", "result": "11.5 nM"}
{"Compound": "CCOC(=O)c1cccc(NC(=O)Cn2cc(CO)c3ccccc32)c1", "target": "Fibroblast growth factor 14", "assay": "binding, SPR", "quantity": "Kd", "result": "293 nM"}
{"Compound": "COc1nc(-c2cccc(-c3ccccc3)c2C)ccc1CNCCNC(=O)CCCCCCCCCCC(=O)N1CCN(CCNC(=O)c2cc3c(=O)n4cccc(C)c4nc3n(CCc3cccs3)c2=N)CC1", "target": "Programmed cell death 1 ligand 1 (Cd274, Mus musculus, UniProt Q9EP73)", "assay": "binding, BLI", "quantity": "Kd", "result": "625 nM"}
{"Compound": "CCOc1ccc(C(=O)CC(SCc2cccc(Br)c2)C(=O)O)cc1 (stereo not drawn)", "target": "PLEKHA3", "assay": "ligand displacement, FP", "quantity": "Ki", "result": "6030 nM"}
{"Compound": "O=c1cc(-c2ccc([N+](=O)[O-])cc2)[nH]c2c(-c3ccc(Cl)cc3)c(Cc3ccccc3)nn12", "target": "Fibroblast growth factor 14", "assay": "binding, SPR", "quantity": "Kd", "result": "940 nM"}
{"Compound": "Cc1cc(Oc2ncccc2CN2CCN(c3cccc(F)c3)CC2)ccc1-c1c(C)c(=O)[nH]c(=O)n1C", "target": "ADRA2C", "assay": "ligand displacement, radioligand", "quantity": "Ki", "result": "20 nM"}
{"Compound": "CCOc1ccc(-c2cc(C(=O)O)c(-c3ccc(Cl)cc3)o2)cc1", "target": "PLEKHA3", "assay": "ligand displacement, FP", "quantity": "Ki", "result": "550 nM"}
{"Compound": "Cn1cc(-c2ccnc3ccccc23)c(-c2ccccn2)n1", "target": "Mitogen-activated protein kinase 14 (MAPK14, Homo sapiens, UniProt Q16539)", "assay": "enzyme activity, inhibitor, ADP detection", "quantity": "IC50", "result": "9400 nM"}
{"Compound": "CCOc1ccc(C(=O)CC(SCc2ccc(Cl)cc2)C(=O)O)cc1OCC (stereo not drawn)", "target": "PLEKHA3", "assay": "ligand displacement, FP", "quantity": "Ki", "result": "6810 nM"}
{"Compound": "O=C(O)c1cc(-c2ccc(-c3cc[nH]n3)cc2)c2ccc(-c3ccc(C(F)(F)F)cc3)cc2c1", "target": "ADRA2C", "assay": "cell-free assay, radioligand", "quantity": "Ki", "result": "6500 nM"}
{"Compound": "CCOc1ccc(C(=O)CC(SCc2ccc(Br)cc2)C(=O)O)cc1 (stereo not drawn)", "target": "PLEKHA3", "assay": "ligand displacement, FP", "quantity": "Ki", "result": "18600 nM"}
{"Compound": "Cc1cc(Oc2ncccc2CN2CCN(c3ccc([N+](=O)[O-])cc3Cl)CC2)ccc1-c1c(C)c(=O)[nH]c(=O)n1C", "target": "ADRA2C", "assay": "ligand displacement, radioligand", "quantity": "Ki", "result": "623 nM"}
{"Compound": "CCOc1ccccc1C(=O)CC(SCc1ccc(Cl)cc1)C(=O)O (stereo not drawn)", "target": "PLEKHA3", "assay": "ligand displacement, FP", "quantity": "Ki", "result": "7800 nM"}
{"Compound": "Cc1cc(Oc2ncccc2CN2CCN(c3ccc(Br)cc3)CC2)ccc1-c1c(C)c(=O)[nH]c(=O)n1C", "target": "ADRA2C", "assay": "ligand displacement, radioligand", "quantity": "Ki", "result": "76.1 nM"}
